# Legend:
# [1] = Drug uptake in nu/nu homozygous mouse plasma at 100 mg/kg, po as a solution in 10% EtOH/45% PEG400/water + 1:1 HCl after 1 hr by HPLC/MS/MS analysis; type: ADME, organism-based; set-up: dose 100 mg/kg, route oral
# Summary of the method: (§1)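 Female Nu/Nu mice (~8 wk, 20-22 g) given a single 100 mpk oral dose at 10 mL/kg. Vehicles: 10% EtOH/45% or 40% PEG400/water + 1 molar equiv HCl, 10% EtOH/40% PEG400/20% Captisol + HCl, or 10% NMP/90% corn oil. Heparinized blood collected 1 and 4 h post-dose; plasma analysed by HPLC/MS/MS.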
# [2] = Drug uptake in nu/nu homozygous mouse plasma at 100 mg/kg, po as a solution in 10% EtOH/45% PEG400/water + 1:1 HCl after 4 hrs by HPLC/MS/MS analysis; type: ADME, organism-based; set-up: dose 100 mg/kg, route oral; summary of the method: as §1
# [3] = system: Mus musculus; test: Toxicity in athymic nude mouse xenografted with human MDA-MB-231T cells assessed as body weight loss at 300 mg/kg, po qd for 14 days post implantation measured for 14 days; type: organism-based; set-up: dose 300 mg/kg, route oral; settings: in vivo, 336 h
# Summary of the method: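 Female NCr athymic nude mice bearing mammary fat pad MDA-MB-231T tumors (1 x 10⁶ cells). Dosed orally once daily at 10 mL/kg from fresh solutions. Body weights recorded daily; clinical signs and survival monitored daily.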
# [4] = target: T1, Sphingosine 1-phosphate receptor 1 (Homo sapiens, UniProt P21453); test: Antagonist activity at S1P1 receptor expressed in HEK293 cells assessed as inhibition of S1P-induced tango beta-arrestin recruitment preincubated for 30 mins prior S1P addition measured after 16 to 18 hrs by luciferase reporter gene assay; type: functional, cell-based
# [5] = Metabolic stability of the compound in mouse liver microsomes assessed as compound oxidation measuring disappearance of compound at 15 uM after 30 mins by LC/MS/MS analysis; type: ADME, Microsome; settings: read-out: Drug degradation
# Summary of the method: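 Incubated in duplicate for 30 min at 37 °C: 15 µM compound, 0.15% DMSO, 0.5 mg/mL mouse liver microsomes, 1 mM NADPH, 100 mM potassium phosphate pH 7.4. Stopped with acetonitrile containing 0.1% formic acid. Parent remaining measured by LC/MS/MS; disappearance calculated relative to no-NADPH controls.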
# [6] = Antitumor activity against human MDA-MB-231T cells xenografted in athymic nude mouse assessed as tumor growth inhibition at 300 mg/kg, po qd for 14 days post implantation measured for 14 days; type: functional; settings: 336 h, read-out: TGI
# Summary of the method: (§2)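 MDA-MB-231T cells grown in DMEM with 10% FBS. 1 x 10⁶ cells in ice-cold HBSS implanted into the mammary fat pad of female athymic nude (NCr) mice, 5-8 wk. Daily oral dosing at 10 mL/kg, solutions made fresh daily. Tumor weight measured twice weekly; TGI calculated against vehicle and staging-day weights; 2-tailed t-test, p<0.05.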
# [7] = target: Sphingosine 1-phosphate receptor 2 (Homo sapiens, UniProt O95136); test: Antagonist activity at S1P2 receptor expressed in HEK293 cells assessed as inhibition of S1P-induced tango beta-arrestin recruitment preincubated for 30 mins prior S1P addition measured after 16 to 18 hrs by luciferase reporter gene assay; type: functional, cell-based
# [8] = target: T1, Sphingosine 1-phosphate receptor 1; test: Antagonist activity at S1P1 receptor expressed in HEK293 cells assessed as inhibition of S1P-induced cAMP response after 90 mins by spectrophotometry; type: functional, cell-based
# [9] = target: Sphingosine 1-phosphate receptor 3 (Homo sapiens, UniProt Q99500); test: Antagonist activity at S1P3 receptor expressed in HEK293 cells assessed as inhibition of S1P-induced tango beta-arrestin recruitment preincubated for 30 mins prior S1P addition measured after 16 to 18 hrs by luciferase reporter gene assay; type: functional, cell-based
# [10] = Drug uptake in nu/nu homozygous mouse plasma at 100 mg/kg, po as a solution of 10% EtOH/40% PEG400/20% Captisol/water + 1:1 HCl after 4 hrs by HPLC/MS/MS analysis; type: ADME, organism-based; set-up: dose 100 mg/kg, route oral; summary of the method: as §1
# [11] = Drug uptake in nu/nu homozygous mouse plasma at 100 mg/kg, po as a solution of 10% EtOH/40% PEG400/20% Captisol/water + 1:1 HCl after 1 hr by HPLC/MS/MS analysis; type: ADME, organism-based; set-up: dose 100 mg/kg, route oral; summary of the method: as §1
# [12] = AUC (0 to infinity) in overnight fasted beagle dog at 3 mg/kg, po by HPLC/MS/MS analysis; type: ADME, organism-based, Canis lupus familiaris; set-up: time infinity, dose 3 mg/kg, route oral; settings: plasma
# Summary of the method: (§3)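 Male beagle dogs fasted overnight and fed again 4 h post-dose; groups of 3. Study design covered 3 mpk IV and PO. Oral dose by gavage at 3 mpk in EtOH/PEG400/water (5:45:50). K-EDTA blood taken pre-dose and at 0.08-48 h. Plasma assayed by HPLC/MS/MS; non-compartmental PK parameters.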
# [13] = Oral bioavailability in overnight fasted beagle dog at 3 mg/kg by HPLC/MS/MS analysis; type: ADME, organism-based, Canis lupus familiaris; settings: in vivo; summary of the method: as §3
# [14] = Drug uptake in nu/nu homozygous mouse plasma at 100 mg/kg, po as a suspension in 10% NMP/corn oil after 24 hrs by HPLC/MS/MS analysis; type: ADME, organism-based; set-up: dose 100 mg/kg, route oral
# [15] = Cmax in overnight fasted CD Sprague-Dawley rat at 3 mg/kg, po by HPLC/MS/MS analysis; type: ADME, organism-based; set-up: dose 3 mg/kg, route oral; settings: in vivo
# Summary of the method: (§4)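 Female Sprague-Dawley CD rats (9-10 wk, 201-225 g), fasted overnight and fed again 4 h post-dose. Given 3 mpk orally as a solution in EtOH/PEG400/water (5:45:50), n=4. Jugular-catheter blood drawn into heparin at 0.08-144 h (15 time points). Plasma assayed by HPLC/MS/MS; parameters from non-compartmental analysis.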
# [16] = AUC (0 to infinity) in overnight fasted CD Sprague-Dawley rat at 3 mg/kg, po by HPLC/MS/MS analysis; type: ADME, organism-based; set-up: dose 3 mg/kg, route oral, time infinity; settings: plasma; summary of the method: as §4
# [17] = target: Cytochrome P450 2C9 (Homo sapiens, UniProt P11712); test: Inhibition of human CYP2C9 using tolbutamide as substrate by LC/MS/MS analysis; type: ADME
# Summary of the method: (§5)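 Pooled human liver microsomes in 100 mM potassium phosphate, pH 7.4, at 37 °C with 1000 µM NADPH for 15 min. Microsomes 0.15 mg/mL for CYP2C9 and CYP2D6, 0.25 mg/mL for CYP3A4. Inhibitor tested at six concentrations (0.2–50 µM). Reactions quenched with acetonitrile; metabolite measured by LC/MS/MS; IC50 from 4-parameter sigmoidal fit.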
# [18] = target: Cytochrome P450 3A4 (Homo sapiens, UniProt P08684); test: Inhibition of human CYP3A4 using testosterone as substrate by LC/MS/MS analysis; type: ADME; summary of the method: as §5
# [19] = Half life in overnight fasted cynomolgus monkey at 3 mg/kg, po by HPLC/MS/MS analysis; type: ADME, organism-based, Macaca fascicularis; set-up: dose 3 mg/kg, route oral; settings: in vivo
# Summary of the method: (§6)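 Male cynomolgus monkeys fasted overnight and fed again 4 h post-dose; groups of 3. Dosed 3 mpk intravenously and by oral gavage as a solution in EtOH/PEG400/water (5:45:50). K-EDTA blood taken pre-dose and at 0.08-48 h. Plasma assayed by HPLC/MS/MS; non-compartmental analysis.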
# [20] = Half life in overnight fasted CD Sprague-Dawley rat at 3 mg/kg, po by HPLC/MS/MS analysis; type: ADME, organism-based; set-up: dose 3 mg/kg, route oral; settings: in vivo; summary of the method: as §4
# [21] = Oral bioavailability in overnight fasted cynomolgus monkey at 3 mg/kg by HPLC/MS/MS analysis; type: ADME, organism-based, Macaca fascicularis; settings: in vivo; summary of the method: as §6
# [22] = Cmax in overnight fasted cynomolgus monkey at 3 mg/kg, po by HPLC/MS/MS analysis; type: ADME, organism-based, Macaca fascicularis; set-up: dose 3 mg/kg, route oral; settings: in vivo; summary of the method: as §6
# [23] = Half life in overnight fasted beagle dog at 3 mg/kg, po by HPLC/MS/MS analysis; type: ADME, organism-based, Canis lupus familiaris; set-up: dose 3 mg/kg, route oral; settings: in vivo; summary of the method: as §3
# [24] = AUC (0 to infinity) in overnight fasted cynomolgus monkey at 3 mg/kg, po by HPLC/MS/MS analysis; type: ADME, organism-based, Macaca fascicularis; set-up: time infinity, dose 3 mg/kg, route oral; settings: plasma; summary of the method: as §6
# [25] = Oral bioavailability in overnight fasted CD Sprague-Dawley rat at 3 mg/kg by HPLC/MS/MS analysis; type: ADME, organism-based; settings: in vivo
# [26] = Antitumor activity against human MDA-MB-231T cells xenografted in athymic nude mouse assessed as tumor growth inhibition at 100 mg/kg, po qd for 14 days post implantation measured for 14 days; type: functional; settings: 336 h, read-out: TGI; summary of the method: as §2
# [27] = Cmax in overnight fasted beagle dog at 3 mg/kg, po by HPLC/MS/MS analysis; type: ADME, organism-based, Canis lupus familiaris; set-up: dose 3 mg/kg, route oral; settings: in vivo; summary of the method: as §3
# [28] = target: Cytochrome P450 2D6 (Homo sapiens, UniProt P10635); test: Inhibition of human CYP2D6 using bufuralol as substrate by LC/MS/MS analysis; type: ADME; summary of the method: as §5
# [29] = Drug uptake in nu/nu homozygous mouse plasma at 100 mg/kg, po as a suspension in 10% NMP/corn oil after 4 hrs by HPLC/MS/MS analysis; type: ADME, organism-based; set-up: dose 100 mg/kg, route oral; summary of the method: as §1
# [30] = Drug uptake in nu/nu homozygous mouse plasma at 100 mg/kg, po after 4 hrs by HPLC/MS/MS analysis; type: ADME, organism-based; set-up: dose 100 mg/kg, route oral; summary of the method: as §1
# [31] = Drug uptake in nu/nu homozygous mouse plasma at 100 mg/kg, po after 1 hr by HPLC/MS/MS analysis; type: ADME, organism-based; set-up: dose 100 mg/kg, route oral; summary of the method: as §1
# Chain of Sphingosine 1-phosphate receptor 3 (Q99500 whole entry): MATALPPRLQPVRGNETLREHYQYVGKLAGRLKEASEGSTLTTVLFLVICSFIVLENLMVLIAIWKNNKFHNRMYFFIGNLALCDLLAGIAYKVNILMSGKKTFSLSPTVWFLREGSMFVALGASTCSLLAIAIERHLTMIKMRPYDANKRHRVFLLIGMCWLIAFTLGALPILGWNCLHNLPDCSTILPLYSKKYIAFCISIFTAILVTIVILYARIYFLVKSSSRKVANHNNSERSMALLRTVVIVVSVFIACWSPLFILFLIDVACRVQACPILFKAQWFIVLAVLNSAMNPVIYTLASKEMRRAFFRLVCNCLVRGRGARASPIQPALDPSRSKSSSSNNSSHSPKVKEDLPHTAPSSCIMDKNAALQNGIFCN
# T1 sequence (P21453 whole entry): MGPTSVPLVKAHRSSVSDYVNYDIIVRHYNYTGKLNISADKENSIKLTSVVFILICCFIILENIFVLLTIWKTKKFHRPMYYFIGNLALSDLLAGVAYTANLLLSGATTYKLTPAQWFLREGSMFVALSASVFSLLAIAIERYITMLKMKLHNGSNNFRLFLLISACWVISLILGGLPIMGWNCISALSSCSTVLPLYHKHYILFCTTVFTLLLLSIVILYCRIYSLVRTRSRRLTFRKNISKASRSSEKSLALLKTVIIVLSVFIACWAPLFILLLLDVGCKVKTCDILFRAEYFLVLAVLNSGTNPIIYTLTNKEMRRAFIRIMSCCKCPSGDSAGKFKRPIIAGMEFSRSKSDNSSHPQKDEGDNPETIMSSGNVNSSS
# Chain of Sphingosine 1-phosphate receptor 2 (O95136 whole entry): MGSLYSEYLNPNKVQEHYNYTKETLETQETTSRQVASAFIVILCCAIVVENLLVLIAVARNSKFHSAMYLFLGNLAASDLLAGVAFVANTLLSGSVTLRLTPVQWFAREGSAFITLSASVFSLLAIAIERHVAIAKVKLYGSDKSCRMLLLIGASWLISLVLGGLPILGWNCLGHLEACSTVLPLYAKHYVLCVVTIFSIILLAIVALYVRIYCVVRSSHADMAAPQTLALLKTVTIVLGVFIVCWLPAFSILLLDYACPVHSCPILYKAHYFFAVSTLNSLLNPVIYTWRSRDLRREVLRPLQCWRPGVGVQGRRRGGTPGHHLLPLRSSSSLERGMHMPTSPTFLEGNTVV
# Chain of Cytochrome P450 2D6 (P10635 whole entry): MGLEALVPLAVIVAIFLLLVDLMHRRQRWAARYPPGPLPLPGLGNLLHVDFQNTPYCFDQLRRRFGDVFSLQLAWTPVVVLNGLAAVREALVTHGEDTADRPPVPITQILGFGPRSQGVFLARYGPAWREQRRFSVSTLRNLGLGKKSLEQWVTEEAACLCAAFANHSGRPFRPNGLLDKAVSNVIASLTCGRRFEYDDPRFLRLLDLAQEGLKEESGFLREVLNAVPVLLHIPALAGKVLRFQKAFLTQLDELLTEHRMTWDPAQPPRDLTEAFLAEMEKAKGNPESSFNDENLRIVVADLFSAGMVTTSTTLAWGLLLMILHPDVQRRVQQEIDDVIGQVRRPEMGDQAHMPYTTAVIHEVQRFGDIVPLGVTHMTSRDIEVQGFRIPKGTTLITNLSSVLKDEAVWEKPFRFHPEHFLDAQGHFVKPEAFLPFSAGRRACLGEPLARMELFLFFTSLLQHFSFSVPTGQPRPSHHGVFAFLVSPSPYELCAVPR
# Chain of Cytochrome P450 2C9 (P11712 whole entry): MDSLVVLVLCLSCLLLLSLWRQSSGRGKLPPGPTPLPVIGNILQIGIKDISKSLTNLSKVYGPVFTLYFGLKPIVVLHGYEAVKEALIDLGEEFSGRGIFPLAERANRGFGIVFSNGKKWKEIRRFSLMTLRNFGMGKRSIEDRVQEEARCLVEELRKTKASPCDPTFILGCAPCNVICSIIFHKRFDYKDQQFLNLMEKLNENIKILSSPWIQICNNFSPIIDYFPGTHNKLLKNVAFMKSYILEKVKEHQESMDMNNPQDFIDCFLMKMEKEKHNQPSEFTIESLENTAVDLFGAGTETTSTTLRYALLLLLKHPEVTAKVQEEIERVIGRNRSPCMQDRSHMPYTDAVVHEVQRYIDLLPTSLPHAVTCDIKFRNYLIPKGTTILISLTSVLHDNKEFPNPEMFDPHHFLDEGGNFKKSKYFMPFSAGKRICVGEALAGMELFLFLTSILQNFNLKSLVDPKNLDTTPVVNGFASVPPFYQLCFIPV
# Chain of Cytochrome P450 3A4 (P08684 whole entry): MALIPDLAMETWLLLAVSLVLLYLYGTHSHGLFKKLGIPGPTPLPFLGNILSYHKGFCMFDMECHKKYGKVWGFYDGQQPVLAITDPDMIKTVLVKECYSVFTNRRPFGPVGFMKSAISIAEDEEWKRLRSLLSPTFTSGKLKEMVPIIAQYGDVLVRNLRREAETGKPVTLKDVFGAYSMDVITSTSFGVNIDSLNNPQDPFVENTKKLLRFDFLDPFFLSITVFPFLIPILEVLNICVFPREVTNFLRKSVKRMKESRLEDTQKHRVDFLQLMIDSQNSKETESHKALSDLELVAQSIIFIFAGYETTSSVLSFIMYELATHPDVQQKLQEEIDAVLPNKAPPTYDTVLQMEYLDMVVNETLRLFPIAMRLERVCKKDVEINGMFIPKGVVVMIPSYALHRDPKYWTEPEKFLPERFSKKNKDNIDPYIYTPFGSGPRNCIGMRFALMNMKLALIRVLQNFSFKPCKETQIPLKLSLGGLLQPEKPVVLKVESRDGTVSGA
smiles,measurement,setting,value
O=C(Cc1cnc[nH]1)N[C@@H](COCc1ccccc1)C(=O)Nc1ccc(Oc2ccc(Cl)cc2)cc1,concentration at 1 h,[1],11 µM
same,concentration at 4 h,[2],11 µM
same,Activity,[3],Non-toxic
same,IC50,[4],221 nM
same,"metabolised at 0.5 h, 15 µM",[5],9%
same,inhibition in vivo at 300 mg/kg,[6],45%
same,IC50,[7],> 10000 nM
same,IC50,[8],32 nM
same,IC50,[9],> 10000 nM
O=C(Cc1c[nH]cn1)N[C@@H](COCc1ccccc1)c1nc2cc(Oc3ccc(F)cc3)ccc2[nH]1,concentration at 4 h,[10],2.7 µM
same,concentration at 1 h,[11],18.7 µM
same,IC50,[8],239 nM
O=C(Nc1ccc(Oc2ccc(F)cc2)cc1)[C@@H]1C[C@@H](Cc2ccc(F)cc2)CN1C(=O)Cn1ccnn1,AUC(0-inf),[12],108 µM·h
same,bioavailability,[13],99.9%
same,concentration at 24 h,[14],4.7 µM
same,Cmax,[15],3.2 µM
same,AUC(0-inf),[16],108 µM·h
same,IC50,[4],26 nM
same,IC50,[17],17300 nM
same,IC50,[18],> 20000 nM
same,half-life,[19],6.4 h
same,half-life,[20],22.5 h
same,IC50,[7],> 10000 nM
same,bioavailability,[21],45.7%
same,Cmax,[22],1.5 µM
same,half-life,[23],34 h
same,AUC(0-inf),[24],16.7 µM·h
same,bioavailability,[25],76.4%
same,IC50,[8],5.8 nM
same,inhibition in vivo at 100 mg/kg,[26],43%
same,Cmax,[27],5.4 µM
same,IC50,[28],20300 nM
same,IC50,[9],> 10000 nM
same,concentration at 4 h,[29],16.7 µM
CN(CC(=O)NC(COCc1ccccc1)C(=O)Nc1ccc(Oc2ccccc2)cc1)C(=O)c1ccccc1 (racemic),IC50,[4],2800 nM
same,concentration at 4 h,[30],< 0.019 µM
same,"metabolised at 0.5 h, 15 µM",[5],89%
same,IC50,[7],> 10000 nM
same,IC50,[8],718 nM
same,concentration at 1 h,[31],< 0.019 µM
same,IC50,[9],> 10000 nM
